Active and inactive are the calls of the source.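 The calls were made as follows, unless noted: active = GFP response above 150% of the DMSO level; inconclusive = fewer than 70 events counted for a yeast strain; inactive = the rest.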
Experiments:
[1] = hit retest on RPL19A-GFP reporter strain – cell-based, S. cerevisiae, flow cytometry, cherry picks, mother/daughter gates, confirmation (AID 2270;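 active = GFP response below 50% of the DMSO control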); conditions: 3 h, at 10 µM, stronger effect = lower value, 100 = same GFP as DMSO wells
[2] = yeast TOR pathway reporter LAP4-GFP change – cell-based, cherry picks, flow cytometry, mother/daughter gates, confirmation (AID 2271;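 active = GFP response above 150% of the DMSO control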;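 also: ratio of sample to DMSO plate mean so 100% equals DMSO level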); conditions: S. cerevisiae LAP4-GFP strain, 3 h, at 10 µM, stronger effect = higher value, 100 means same as DMSO control
Summary of the method: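 System – GFP-fusion yeast strain · Amount – 0.2 OD600 cells · Buffer or medium – SC growth medium · Dosing – single test-compound dose, 10 µM final · Schedule – 3 h treatment at 30 °C with rotation · Detection – GFP by flow cytometry · Read-out – per-gate (all, mother, daughter) GFP response vs DMSO · Benchmarks – positive rapamycin (400 ng/mL), negative DMSO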

[3] = TOR pathway reporter MEP2-GFP, retest of hits – S. cerevisiae, flow cytometry GFP, cherry picks, confirmation (AID 2272;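 active = GFP response above 150% of the DMSO control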;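 also: ratio of well signal to plate DMSO mean so 100% equals DMSO level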); conditions: S. cerevisiae MEP2-GFP strain, 3 h, at 10 µM, stronger effect = higher value
[4] = yeast AGP1-GFP fluorescence change, single-dose – cell-based, flow cytometry, S. cerevisiae, cherry picks, confirmation (AID 2273);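 also: median GFP channel fluorescence over the whole cell population gate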; conditions: S. cerevisiae AGP1-GFP strain, 3 h, at 10 µM
[5] = TOR pathway CIT2 reporter hit retest – S. cerevisiae, GFP fusion, cherry picks, mother/daughter gates, confirmation (AID 2274); conditions: S. cerevisiae CIT2-GFP strain, flow cytometry, 3 h, at 10 µM, stronger effect = higher value
[6] = measured here: daughter cell gate
[7] = measured here: mother cell gate
[8] = measured here: daughter cell gate response
[9] = measured here: mother cell gate response

SMILES	GFP response vs DMSO [1]	GFP response vs DMSO [1, 6]	GFP response vs DMSO [1, 7]	GFP response relative to DMSO [2]	GFP response relative to DMSO [2, 8]	GFP response relative to DMSO [2, 9]	GFP response vs DMSO [3]	GFP response, % of DMSO [4]	GFP response, % of DMSO [5]	GFP response, % of DMSO [5, 6]	GFP response, % of DMSO [5, 7]
COc1ccccc1CN1C(=O)c2cccc3cccc(c23)C1=O	100% (inactive)	100%	100%	91.9% (inactive)	90.7%	91.6%	104% (inactive)	108% (inactive)	99.3% (inactive)	100%	98%
O=[N+]([O-])c1ccc(Cl)cc1Sc1ccccn1	105% (inactive)	108%	104%	94.1% (inactive)	96%	91.3%	112% (inactive)	102% (inactive)	111% (inactive)	110%	108%
CCOC(=O)CNc1c(-c2ccc(OC)cc2)nc2ccc(Cl)cn12	100% (inactive)	98.4%	101%	99.8% (inactive)	98.7%	102%	97.8% (inactive)	99.2% (inactive)	95.2% (inactive)	93.2%	93.4%
O=C1CCN(S(=O)(=O)c2ccccc2)C2CCCCC12 (stereo not drawn)	98% (inactive)	97.8%	98.1%	102% (inactive)	102%	100%	106% (inactive)	100% (inactive)	108% (inactive)	104%	101%
CCCCc1[nH]nc2c1C1(C(=O)N(CC)c3ccccc31)C(C#N)=C(N)O2 (stereo not drawn)	105% (inactive)	101%	103%	98.2% (inactive)	97.5%	98.4%	101% (inactive)	106% (inactive)	102% (inactive)	97.4%	95.6%
COc1cc(NC(=O)c2cccc(F)c2)ccc1NC(=O)c1cc2ccccc2o1	97.8% (inactive)	98.3%	97.6%	98.8% (inactive)	99.3%	97.5%	102% (inactive)	101% (inactive)	97.8% (inactive)	98.3%	95.6%
Oc1ccc(Cl)cc1-c1cc(-c2ccco2)[nH]n1	103% (inactive)	100%	104%	95% (inactive)	94.1%	96.2%	109% (inactive)	88.2% (inactive)	102% (inactive)	99.7%	101%
Cc1noc2ncnc(Sc3c(Cl)cccc3Cl)c12	101% (inactive)	102%	99.8%	94.1% (inactive)	94.4%	94%	100% (inactive)	88.6% (inactive)	105% (inactive)	105%	104%
O=C(O)C1CCN(S(=O)(=O)c2ccc(Oc3ccccc3)cc2)CC1	98% (inactive)	98.3%	98.8%	97.7% (inactive)	97.9%	96.5%	104% (inactive)	96.7% (inactive)	99.3% (inactive)	100%	98%
CCN(CC)c1ccc(/C=C2\SC(=O)N(C(C)C)C2=O)o1	99.6% (inactive)	99.8%	96.5%	117% (inactive)	116%	117%	132% (inactive)	105% (inactive)	112% (inactive)	115%	110%
CCCCCn1c(=O)c(C(=O)OCC)c(O)c2ccccc21	97.6% (inactive)	96.1%	99.7%	99.2% (inactive)	96%	100%	102% (inactive)	90% (inactive)	92.6% (inactive)	89.9%	93.8%
O=C1/C(=C/c2ccccn2)COc2ccccc21	94.2% (inactive)	96.4%	91.2%	135% (inactive)	130%	134%	110% (inactive)	95.5% (inactive)	94.4% (inactive)	99.3%	88.2%
Cc1cc(N2CCN(C(=O)c3ccco3)CC2)n2ncc(-c3ccccc3)c2n1	108% (inactive)	90.8%	101%	108% (inactive)	96%	105%	116% (inactive)	106% (inactive)	118% (inactive)	95.8%	107%
